# pEC50: −log10 of the molar value.
# Columns and labels:
# [1] = test system: i3Neurons; assay: Cell viability assay in i3Neurons; assay type: cell-based, human; conditions: 72 h from DIV 7; DS1040 20 μM, RH1096 40 μM, RH1103 40 μM, RH1115 15 μM
# In short: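 Viability check: DIV 10 i3Neurons on coated coverslips exposed 72 h (0.1% DMSO vehicle), fixed, immunostained for Tau and LAMP1. 5–6 random high-magnification fields per sample; neurons per unit area counted. Tau staining used to confirm normal morphology and neurite integrity. Mean ± SEM, three independent experiments.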
# [2] = test system: LC3-II levels in HeLa cells; assay: LC3 immunoblotting; assay type: cell-based; conditions: 4 h, 1a 20 μM, 2a 40 μM, further increase with BafA1 100 nM
# [3] = test system: phosphorylation of the mTOR substrate p70S6K in HeLa cells; assay: P70S6K and phospho-P70S6K immunoblotting; assay type: cell-based; conditions: 1a 20 μM, 2a 40 μM, compared to rapamycin 1 μM
# In short: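 Same HeLa immunoblot workflow as for LC3, with test compound at 40 μM and 1% BSA for blocking. Probed for phospho-p70S6K and β-actin (anti-rabbit HRP secondary), then stripped and reprobed for total p70S6K; densitometry in ImageJ.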
# [4] = test system: HeLa cells; assay: Cell viability assay by nuclear count; assay type: cell-based; conditions: 4 h, relative to DMSO
# [5] = test system: HeLa cells expressing eGFP-LC3; assay: eGFP-LC3 puncta formation assay; assay type: cell-based
# In short: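 HeLa stably expressing eGFP-LC3, 3000 cells/well (384-well), 24 h at 37 °C, then 4 h compound exposure. PFA fixation (12 min RT), Hoechst 2 μg/mL; imaged at 10× (DAPI/FITC). Screen hits: Z' >0.4, CV <20%, z-score >2.199 in two replicates. EC50 from 12-point doses (300–0.146 or 1000–0.488 μM by series), excluding concentrations with <40% viability; three experiments in duplicate, mean ± SEM.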
# [6] = molecular target: T1, Lamin A/C (Homo sapiens, UniProt P02545); assay: Pulldown validation and competition, immunoblot for Lamin A/C; assay type: binding; conditions: Biotin-RH1115 50 μM, HeLa lysate
# T1 sequence (P02545 1-566 limits assumed): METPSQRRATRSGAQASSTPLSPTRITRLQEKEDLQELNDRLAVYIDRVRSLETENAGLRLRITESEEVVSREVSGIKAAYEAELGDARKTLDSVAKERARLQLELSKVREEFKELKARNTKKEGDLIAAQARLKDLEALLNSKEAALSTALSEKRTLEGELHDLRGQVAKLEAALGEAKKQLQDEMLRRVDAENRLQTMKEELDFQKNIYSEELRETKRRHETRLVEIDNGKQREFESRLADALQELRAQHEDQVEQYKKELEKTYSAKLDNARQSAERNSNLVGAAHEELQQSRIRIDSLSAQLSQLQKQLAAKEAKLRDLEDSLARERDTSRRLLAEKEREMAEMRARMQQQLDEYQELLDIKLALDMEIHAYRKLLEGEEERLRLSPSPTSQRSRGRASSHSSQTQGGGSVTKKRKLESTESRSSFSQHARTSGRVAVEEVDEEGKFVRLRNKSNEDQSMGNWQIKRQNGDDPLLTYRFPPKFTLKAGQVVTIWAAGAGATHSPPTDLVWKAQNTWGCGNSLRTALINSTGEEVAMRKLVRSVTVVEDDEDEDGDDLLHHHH
# In short: (§1)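 HeLa grown 3 days to confluency; lysate cleared 18,000g, 30 min, 4 °C; protein by BCA. Streptavidin magnetic beads preloaded 2 h at 4 °C with biotinylated probe (50 μM) or biotin acid (50 μM). 500 μg lysate added (200 μL), 16 h; beads washed with PBS, eluted in 1× SDS loading buffer, immunoblotted. Competition: free test compound 100 μM added with lysate, 16 h, 4 °C.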
# [7] = molecular target: T2, LAMP1 (Homo sapiens, UniProt P11279); assay: Pulldown validation and competition, immunoblot for LAMP1; assay type: binding; conditions: Biotin-RH1115 50 μM, HeLa lysate
# T2 sequence (P11279 29-417): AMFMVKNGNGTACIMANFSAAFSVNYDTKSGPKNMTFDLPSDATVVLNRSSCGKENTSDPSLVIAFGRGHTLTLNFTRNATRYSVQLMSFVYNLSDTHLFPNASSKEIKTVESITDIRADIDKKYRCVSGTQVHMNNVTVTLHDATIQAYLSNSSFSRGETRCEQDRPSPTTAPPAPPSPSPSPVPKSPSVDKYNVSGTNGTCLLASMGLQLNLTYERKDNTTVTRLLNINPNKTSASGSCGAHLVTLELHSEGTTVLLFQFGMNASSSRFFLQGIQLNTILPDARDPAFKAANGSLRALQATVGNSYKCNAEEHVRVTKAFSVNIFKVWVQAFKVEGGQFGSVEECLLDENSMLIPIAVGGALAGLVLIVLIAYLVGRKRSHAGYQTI
# In short: as §1
# [8] = test system: i3Neurons stably expressing LC3-RFP-GFP; assay: LC3-RFP-GFP dual reporter live imaging in i3Neurons; assay type: cell-based, human
# In short: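 iPSC-derived i3Neurons stably expressing LC3-RFP-GFP, DIV 10; 0.1% DMSO or test compound 15 μM for 72 h, or BafA1 100 nM for 24 h. Live Fast Airyscan at 37 °C; single mid-cell scan, 488/560 nm. GFP+RFP+ vesicles scored as autophagosomes, RFP-only as autolysosomes. Autolysosome size and intensity from red-channel particle analysis. Three experiments, 60–70 cells per treatment; mean ± SEM.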
# [9] = test system: i3Neurons; assay: Analysis of lysosomal; assay type: cell-based, human; conditions: 15 μM, 72 h, vs DMSO
# In short: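 DIV 10 i3Neurons on poly-L-ornithine/laminin-coated glass coverslips; 72 h exposure, 0.1% DMSO vehicle; fixed, LAMP1-immunostained, imaged by high-resolution confocal. Soma outlined, thresholded, ImageJ particle analysis (minimum 0.002 μm²) giving vesicle mean size, intensity and count per neuron. Three independent experiments, 20–25 neurons per treatment; mean ± SEM.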
# [10] = test system: LAMP1; assay: LAMP1 expression immunoblotting in HeLa cells; assay type: cell-based; conditions: 50 μM, 24 h, vs control
# In short: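 HeLa seeded at 300,000 cells/mL in 6-well plates; 0.1% DMSO or test compound 50 μM. Lysates cleared 12,000 rpm, 30 min, 4 °C; 10% SDS-PAGE, PVDF transfer; 5% blocker in TBS-T; primary antibody overnight 4 °C, HRP secondary 1 h RT; chemiluminescent detection; band quantification in ImageJ.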
smiles,measurement,setting,value
"OCC1CN(Cc2ccccc2)CC12CCN(Cc1ccccn1)CC2 (stereo not shown) [Compound 2a, (2-Benzyl-8-(pyridin-2-ylmethyl)-2,8-diazaspiro[4.5]decan-4-yl)methanol]",cytotoxicity in i3Neurons (cell density at end of treatment),[1],no overt cytotoxicity
same,LC3-II levels by western blot,[2],significant increase
same,phosphorylation of p70S6K (mTOR dependence of autophagy activation),[3],mTOR-independent manner
"CCCn1cc(CN2CCc3nc(-c4ccccc4)[nH]c(=O)c3CC2)c2ccccc21 [Compound 1c, 2-Phenyl-7-((1-propyl-1H-indol-3-yl)methyl)-3,5,6,7,8,9-hexahydro-4H-pyrimido[4,5-d]azepin-4-one]",cytotoxicity (percent viability by nuclear count),[4],increase in cell death at concentrations that are close to the concentrations that induced autophagy
"OCC1CN(Cc2ccccc2)CC12CCN(Cc1ccncc1)CC2 (stereo not shown) [Compound 2d, (2-Benzyl-8-(pyridin-4-ylmethyl)-2,8-diazaspiro[4.5]decan-4-yl)methanol]",fold decrease in potency compared to RH1096 (eGFP-LC3 puncta formation),[5]; relative to RH1096,2 fold
"CCCn1cc(CN2CCc3nc(N4CCN(C)CC4)[nH]c(=O)c3CC2)c2ccccc21 [Compound 1a, 2-(4-Methylpiperazin-1-yl)-7-((1-propyl-1H-indol-3-yl)methyl)-3,5,6,7,8,9-hexahydro-4H-pyrimido[4,5-d]azepin-4-one]",cytotoxicity in i3Neurons (cell density at end of treatment),[1],no overt cytotoxicity
same,LC3-II levels by western blot,[2],significant increase
same,phosphorylation of p70S6K (mTOR dependence of autophagy activation),[3],mTOR-independent manner
"O=C(CCCCC1SCC2NC(=O)NC21)NCCOCCOCCOCCn1nncc1CCCC(=O)OCC1CN(Cc2ccccc2)CC12CCN(CC1CCCCC1)CC2 (stereo not shown) [Biotin-RH1115, (2-Benzyl-8-(cyclohexylmethyl)-2,8-diazaspiro[4.5]decan-4-yl)methyl 4-(1-(13-Oxo-17-(2-oxohexahydro-1H-thieno[3,4-d]imidazol-4-yl)-3,6,9-trioxa-12-azaheptadecyl)-1H-1,2,3-triazol-5-yl)butanoate]",Lamin A/C capture in pulldown eluent (western blot),[6],highly enriched
same,pEC50,"[5]; Homo sapiens, HeLa, 4 h, read-out: EC50 in the eGFP-LC3 puncta formation assay",4.34
same,glycosylated LAMP1 capture in pulldown eluent (western blot),[7],pulled down and concentrated in the eluent
"OCC1CN(Cc2ccccc2)CC12CCN(CC1CCCCC1)CC2 (stereo not shown) [Compound 2c, (2-Benzyl-8-(cyclohexylmethyl)-2,8-diazaspiro[4.5]decan-4-yl)methanol]",cytotoxicity in i3Neurons (cell density at end of treatment),[1],no overt cytotoxicity
same,autolysosome size relative to DMSO-treated condition,"[8]; 15 μM, 72 h",~3 times
same,total RFP intensity per autolysosome vesicle,"[8]; 15 μM, 72 h, vs DMSO",increased
same,fold increase in potency compared to RH1096 (eGFP-LC3 puncta formation),[5]; relative to RH1096,6 fold
same,intensity of LAMP1 vesicles,[9],increased
same,mean size of LAMP1 vesicles,[9],increased
same,ratio of glycosylated/non-glycosylated LAMP1,[10],significant increase
"CO/C1=C\C(C)=C\[C@@H](C)[C@@H](O)[C@@H](C)C/C(C)=C/C=C/[C@H](OC)[C@@H]([C@@H](C)[C@@H](O)[C@H](C)[C@@]2(O)C[C@@H](O)[C@H](C)[C@@H](C(C)C)O2)OC1=O [BafA1, bafilomycin A1, reference compound]",percentage of autolysosomes,"[8]; BafA1 100 nM 24 h, compared with RH1115 or DMSO",far less
same,number of autophagosomes per neuronal cell body,"[8]; RH1115 15 μM 72 h, BafA1 100 nM 24 h",massively increased
"OCC1CN(Cc2ccccc2)CC12CCN(Cc1ccccc1)CC2 (stereo not shown) [Compound 2b, (2,8-Dibenzyl-2,8-diazaspiro[4.5]decan-4-yl)methanol]",cytotoxicity in i3Neurons (cell density at end of treatment),[1],no overt cytotoxicity
same,fold increase in potency compared to RH1096 (eGFP-LC3 puncta formation),[5]; relative to RH1096,3 fold
